Calls of active or inactive are those of the source. The rule behind the calls is not given here.
Columns and labels:
[1] = tested on: T47D; assay: Induction of apoptosis in human T47D cells assessed as caspase activation after 48 hrs by HTS assay; format: functional, cell-based
Method in brief: (§1)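 Cell-based caspase-3 activation HTS read with a proprietary fluorescent caspase-3 substrate in T47D, HCT116 and SNU398 cells. Compounds applied for 48 h, highest level 10 µM. EC50 reported as mean ± SEM of three or more experiments.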

[2] = tested on: HCT-116; assay: Induction of apoptosis in human HCT116 cells assessed as caspase activation after 48 hrs by HTS assay; format: functional, cell-based; conditions: HCT-116, 48 h; method in brief: as §1
[3] = tested on: SNU-398; assay: Induction of apoptosis in human SNU398 cells assessed as caspase activation after 48 hrs by HTS assay; format: functional, cell-based; conditions: SNU-398, 48 h; method in brief: as §1
[4] = tested on: T47D; assay: Growth inhibition of human T47D cells after 48 hrs; format: functional
Method in brief: (§2)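 96-well growth-inhibition (GI50) format, run in parallel in T47D breast, HCT116 colon and SNU398 hepatocellular carcinoma cells.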

[5] = tested on: HCT-116; assay: Growth inhibition of human HCT116 cells after 48 hrs; format: functional; conditions: HCT-116, 48 h; method in brief: as §2
[6] = tested on: SNU-398; assay: Growth inhibition of human SNU398 cells after 48 hrs; format: functional; conditions: SNU-398, 48 h; method in brief: as §2
[7] = Inhibition of tubulin polymerization up to 50 uM
[8] = tested on: T47D; assay: Induction of apoptosis in human T47D cells assessed as accumulation at subG1 phase at 0.05 uM after 24 hrs by flow cytometry analysis; format: functional
Method in brief: (§3)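 T47D cells treated at 0.05 µM for 24 h or 48 h at 37 °C alongside untreated controls. Cells stained with propidium iodide and analysed by flow cytometry. Percentages in sub-G1, G1, S and G2/M read from DNA-content histograms.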

[9] = tested on: T47D; assay: Induction of apoptosis in human T47D cells assessed as accumulation at G1 phase at 0.05 uM after 24 hrs by flow cytometry analysis; format: functional; method in brief: as §3
[10] = tested on: T47D; assay: Induction of apoptosis in human T47D cells assessed as accumulation at S phase at 0.05 uM after 24 hrs by flow cytometry analysis; format: functional; method in brief: as §3
[11] = tested on: T47D; assay: Induction of apoptosis in human T47D cells assessed as accumulation at G2/M phase at 0.05 uM after 24 hrs by flow cytometry analysis; format: functional; method in brief: as §3
[12] = tested on: T47D; assay: Induction of apoptosis in human T47D cells assessed as accumulation at subG1 phase at 0.05 uM after 48 hrs by flow cytometry analysis; format: functional; method in brief: as §3
[13] = tested on: T47D; assay: Induction of apoptosis in human T47D cells assessed as accumulation at G1 phase at 0.05 uM after 48 hrs by flow cytometry analysis; format: functional; method in brief: as §3
[14] = tested on: T47D; assay: Induction of apoptosis in human T47D cells assessed as accumulation at S phase at 0.05 uM after 48 hrs by flow cytometry analysis; format: functional; method in brief: as §3
[15] = tested on: T47D; assay: Induction of apoptosis in human T47D cells assessed as accumulation at G2/M phase at 0.05 uM after 48 hrs by flow cytometry analysis; format: functional; method in brief: as §3
[16] = Inhibition of tubulin polymerization

Row | Compound | EC50 [1] [nM] | EC50 [2] [nM] | EC50 [3] [nM] | also measured
1 | FC(F)(F)c1cc(Nc2cccc(-c3ccccc3)c2)nc(-c2cccnc2)n1 | > 10000 | > 10000 | > 10000 | –
2 | COc1cc(Nc2cc(C(F)(F)F)nc(-c3cnccn3)n2)cc(OC)c1 | 130 | > 10000 | > 10000 | –
3 | FC(F)(F)c1cc(Nc2cccc(Cl)c2)nc(-c2cccnc2)n1 | > 10000 | > 10000 | > 10000 | –
4 | COc1cccc(Nc2cc(C(F)(F)F)nc(-c3cccnc3)n2)c1 | 340 | > 10000 | > 10000 | GI50 [4]: 94 nM; GI50 [5]: > 10000 nM; GI50 [6]: 6400 nM; Activity [7]: inactive
5 | COc1ccc(OC)c(Nc2cc(-c3ccccn3)nc(-c3ccccn3)n2)c1 | 420 | 330 | 160 | GI50 [4]: 240 nM; GI50 [5]: 130 nM; GI50 [6]: 410 nM
6 | Oc1ccc(Cl)c(Nc2cc(C(F)(F)F)nc(-c3cccnc3)n2)c1 | 230 | > 10000 | > 10000 | –
7 | Oc1ccc(Cl)c(Nc2cc(C(F)(F)F)nc(-c3ccncc3)n2)c1 | 77 | 1100 | – | –
8 | COc1ccc(OC)c(Nc2cc(C(F)(F)F)nc(-c3cnccn3)n2)c1 | 48 | 410 | 280 | –
9 | COc1ccc(C)cc1Nc1cc(C(F)(F)F)nc(-c2ccncc2)n1 | 76 | 160 | – | –
10 | COc1ccc(Cl)c(Nc2cc(C(F)(F)F)nc(-c3ccncc3)n2)c1 | 100 | 960 | – | –
11 | Cc1ccc(O)cc1Nc1cc(C(F)(F)F)nc(-c2cnccn2)n1 | 190 | > 10000 | > 10000 | –
12 | COc1cc(Nc2cc(C(F)(F)F)nc(-c3cccnc3)n2)cc(OC)c1 | 82 | 2900 | 1400 | GI50 [4]: 61 nM; GI50 [5]: 1300 nM; GI50 [6]: 1000 nM
13 | COc1ccc(C)cc1Nc1cc(C(F)(F)F)nc(-c2cccnc2)n1 | 96 | 130 | 130 | –
14 | COc1ccc(OC)c(Nc2nc(-c3ccccn3)ncc2OC)c1 | > 10000 | > 10000 | > 10000 | –
15 | COc1cccc(Nc2cc(C(F)(F)F)nc(-c3ccccn3)n2)c1 | 360 | 6000 | 3700 | –
16 | COc1ccc(OC)c(Nc2cc(C(F)(F)F)nc(-c3cccnc3)n2)c1 | 24 | 170 | 130 | GI50 [4]: 95 nM; GI50 [5]: 180 nM; GI50 [6]: 68 nM; Activity [8]: 7%; Activity [9]: 32%; Activity [10]: 6%; Activity [11]: 53%; Activity [12]: 19%; Activity [13]: 31%; Activity [14]: 7%; Activity [15]: 43%; IC50 [16]: 500 nM
17 | Oc1cccc(Nc2cc(C(F)(F)F)nc(-c3cccnc3)n2)c1 | 970 | > 10000 | > 10000 | –
18 | COc1cccc(Nc2cc(C(F)(F)F)nc(-c3ccncc3)n2)c1 | 1300 | > 10000 | > 10000 | –
19 | Cc1ccc(C)c(Nc2cc(C(F)(F)F)nc(-c3ccncc3)n2)c1 | 120 | 610 | – | –

Row | Compound | EC50 [1] [nM] | EC50 [2] [nM] | EC50 [3] [nM] | also measured
20 | Cc1ccc(O)cc1Nc1cc(C(F)(F)F)nc(-c2ccncc2)n1 | 48 | 2000 | – | –
21 | COc1ccc(Cl)c(Nc2cc(C)nc(N3CCOCC3)n2)c1 | > 10000 | > 10000 | > 10000 | –
22 | COc1ccc(Cl)c(Nc2cc(C(F)(F)F)nc(-c3c(Cl)cncc3Cl)n2)c1 | > 10000 | > 10000 | > 10000 | –
23 | COc1ccc(Nc2cc(C(F)(F)F)nc(-c3ccncc3)n2)cc1 | > 10000 | > 10000 | > 10000 | –
24 | COc1ccc(Nc2cc(C(F)(F)F)nc(-c3cccnc3)n2)cc1 | > 10000 | > 10000 | > 10000 | –
25 | COc1ccc(OC)c(Nc2cc(C(F)(F)F)nc(-c3ccccn3)n2)c1 | 18 | 190 | 110 | –
26 | COc1cccc(Nc2cc(C(F)(F)F)nc(C3CCCCN3)n2)c1 (stereo not drawn) | > 10000 | > 10000 | > 10000 | –
27 | Oc1cccc(Nc2cc(C(F)(F)F)nc(-c3ccncc3)n2)c1 | 680 | 3100 | – | –
28 | COc1ccc(Oc2ccccc2)cc1Nc1cc(C(F)(F)F)nc(-c2cccnc2)n1 | 1500 | 3300 | 5000 | –
29 | Cc1ccc(O)cc1Nc1cc(C(F)(F)F)nc(-c2cccnc2)n1 | 87 | > 10000 | 5500 | –
30 | COc1cccc(Nc2nc(-c3ccccn3)ncc2OC)c1 | > 10000 | > 10000 | > 10000 | –
31 | COc1cc(Nc2cc(C(F)(F)F)nc(-c3ccncc3)n2)cc(OC)c1 | 34 | 240 | – | GI50 [4]: 36 nM; GI50 [5]: 270 nM; GI50 [6]: 270 nM
32 | Oc1ccc(Cl)c(Nc2cc(C(F)(F)F)nc(-c3cnccn3)n2)c1 | 560 | > 10000 | > 10000 | –
33 | COc1ccc(Cl)c(Nc2cc(C(F)(F)F)nc(-c3cccnc3)n2)c1 | 140 | 930 | 820 | –
34 | COc1ccc(C)c(Nc2cc(C(F)(F)F)nc(-c3ccncc3)n2)c1 | 25 | 120 | – | –
35 | COc1cccc(Nc2cc(C(F)(F)F)nc(-c3ccccc3)n2)c1 | > 10000 | > 10000 | > 10000 | –
36 | COc1ccc(N2CCCCC2)c(Nc2cc(C(F)(F)F)nc(-c3cccnc3)n2)c1 | > 10000 | > 10000 | > 10000 | –
37 | COc1ccc(Cl)cc1Nc1cc(C(F)(F)F)nc(-c2cccnc2)n1 | 360 | 610 | 440 | –

Reference: ChEMBL document CHEMBL1153967, “Discovery of substituted 4-anilino-2-arylpyrimidines as a new series of apoptosis inducers using a cell- and caspase-based high throughput screening assay. 2. Structure-activity relationships of the 2-aryl group” (Bioorg Med Chem Lett, 2009)
